Shown are actives, neighbours in structure and some others; about 5.7% of the full set was active somewhere.
Beta cell apopt: blocks beta cell apoptosis; INS-1E cytokine-induced death, ATP luminescence, 48 h; percent of positive-control rescue, neutral wells zero; protection from apoptosis, % (concentration not given with the values); actives 0.8% (n = 300,000);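 active means Every replicate reaches about 75%, or at least half do and their mean reaches it too, limit read from the data; inconclusive means At least half of replicates reach the limit but their mean does not; inactive means Under half of replicates reach the limit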;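 further: 0% = cytokine-treated negative control wells and 100% = positive control rescue; higher means more ATP so stronger rescue from cytokine killing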
Calb FLC: affects C. albicans growth with fluconazole. C. albicans CaCi-2 (fluconazole-resistant clinical isolate) + fluconazole, Alamar Blue growth, 48 h. growth inhibition, % (test concentration not listed). actives 0.57% (n = 300,000). AID 1979;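 active means growth inhibition above about 58% in most replicates, limit read from the data, passing the limit was not always enough; inconclusive means exactly half the replicates above a set limit; inactive means most replicates below a set limit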;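 further: all wells also contain fluconazole at 8 µg/ml as a sub-toxic cotreatment; 0% = median of DMSO wells and 100% = median of geldanamycin control wells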
Mdm2-MdmX inh: disrupts the human Mdm2-MdmX interaction; inhibition, % at 8 µM; actives 3% (n = 330,000); O15151+Q00987; SaOS-2 split-luciferase Mdm2/MdmX complementation, luminescence; AID 485346;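 active means inhibition of at least 50% at 8 µM in the primary screen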
CSC inhib: blocks cancer stem cells; actives 1.1% (n = 300,000); cancer stem cell-like cells viability, luminescence; AID 2717; inhibition, % at 7.5 µM; in the data active means inhibition above about 75%; inconclusive means no clear call, values can overlap the other calls; tested in HMLE shEcad cells
T cruzi repl: T. cruzi replication inhibition | T. cruzi beta-gal in NIH3T3, luminescence, 90 h | inhibition, % (concentration not given with the values) | actives 1.4% (n = 300,000);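 active means mean inhibition across valid replicates above about 55%, limit read from the data; inconclusive means mean below that limit but half or more replicates reach it; inactive means mean below it, under half of replicates reach it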;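 further: signal also drops with host cell toxicity which is not excluded here; 0% = plate median of DMSO wells and 100% = zero luminescence signal; higher percent means less beta-gal luminescence so fewer parasites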
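Test system: β-gal T. cruzi (Tulahuen C4) inside NIH/3T3 cells / Quantity: 5,000 cells/well / Measured by: luminescence from GalScreen with 0.05% NP40, read after 60 min / Medium: DMEM plus 2% FBS / Measure: parasite load inhibition, % / Reagent: Tulahuen C4 trypomastigotes, 5000/well / Schedule: co-culture of at least 90 h after 3 h attachment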
SKKanGAS inh: inhibitors of SKKanGAS S. pyogenes growth in kanamycin (SK-promoter or general growth effect) | actives 1.3% (n = 300,000) | AID 1662 | inhibition, % at 7.5 µM | BacTiter-Glo, 6 h;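 active means mean replicate score, as percent of positive control median, at least 50; inconclusive means mean below 50 but one replicate at or above 50; inactive means mean and every replicate below 50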;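 further: strain carries kanamycin resistance gene driven by streptokinase promoter and grows in 40 µg/ml kanamycin; loss of luminescence reflects streptokinase promoter inhibition or plain growth inhibition; 0% = median of DMSO wells and 100% = positive control at its reference dose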
Numbers without * were called inactive; ? = inconclusive; nt = no result given.

SMILES | Beta cell apopt | Calb FLC | Mdm2-MdmX inh | CSC inhib | T cruzi repl | SKKanGAS inh
COC1CCCN(Cc2cn(C)nc2-c2ccc(Oc3ccccc3)cc2)C1 (configuration not stated) | -1.2 | -4.6 | 5.5 | -6.3 | 11.7 | 2.1
CC(C)(C)CC(=O)N1CCC(c2nc3c(nnn3Cc3c(F)cccc3Cl)c(=O)[nH]2)CC1 | 6.4 | 0.8 | 32.4 | -14.8 | -0.8 | 73.8*
CSc1ccccc1NC(=O)CSc1nnc(COc2ccccc2)o1 | -0.2 | 5.9 | 3.4 | -16.7 | -4.6 | -4.4
CCN(CC(O)COCc1ccc(Cl)cc1)C1CCCCC1 (configuration not stated) | -3.0 | -17.7 | 0.7 | 4.3 | 17.6 | -4.4
CCN1C(=O)[C@H]2[C@@H](c3ccc(C)cc3)N3C(=O)N(c4cccc(C)c4)C(=O)[C@@]3(Cc3ccccc3)[C@H]2C1=O | 0.6 | 5.1 | 7.3 | -3.8 | -26.5 | -1.2
CCOc1ccc(NC(=O)c2c(NC(=O)CNCCN3CCOCC3)sc3c2CCC3)cc1 | nt | -3.0 | 15.2 | -0.4 | 61.0* | 90.0*
O=CN1CCN(S(=O)(=O)c2ccc(S(=O)(=O)NC3CCCCC3)cc2)CC1 | nt | -6.5 | 12.7 | -1.4 | 5.0 | 1.5
CN(C)CCCN(C(=O)c1cccs1)c1nc2cc3c(cc2s1)OCO3 | -6.6 | 10.2 | -30.5 | -1.9 | 67.0* | -4.0
CN(C)c1ccc(/C=C/C(=O)c2cc(Cl)ccc2O)cc1 | 6.5 | -7.3 | nt | 42.8 | 3.4 | 27.3
CC(C)(C)c1ccccc1OCC(=O)Nc1ccccc1C(=O)NCc1cccnc1 | 3.2 | 0.2 | 22.0 | 15.5 | 62.3* | -24.3
COc1ccc(CN(C)S(=O)(=O)c2ccc3c(c2)OCCO3)cc1 | nt | 11.2 | 5.1 | -5.3 | -1.6 | 50.9*
CCOc1cccc2sc(Nc3nc4ccc(NC(C)=O)cc4s3)nc12 | 27.7 | 24.8 | -9.6 | -10.4 | 56.6* | 71.5*
O=C(Cc1ccc(Cl)cc1)NNC(=S)NC(=O)c1cccs1 | 62.7 | 109.0* | 30.8 | 12.8 | -19.7 | 81.9*
O=C(NC(=S)NNC(=O)c1ccccc1O)c1ccccc1 | nt | 21.4 | 18.3 | 21.5 | 3.5 | 93.2*
CCN1CCN(CC(=O)Nc2cc(C(F)(F)F)ccc2OCCOC)CC1 | 8.5 | 2.0 | -0.4 | 12.2 | 8.1 | -14.0
CCCCn1c(N)c(N(CCC(C)C)C(=O)c2ccc3c(c2)OCO3)c(=O)[nH]c1=O | -2.5 | nt | 15.9 | -5.2 | 3.1 | -1.5
Cc1ccc(/C=N/Nc2cc(C)nc(NCc3ccccc3)n2)cc1 | 27.9 | -13.0 | 47.4 | 97.4* | 27.5 | 11.0
O=C(NC1CCCCC1)C(c1cccs1)N(C(=O)Cc1c[nH]c2ccccc12)c1ccc(F)cc1 (configuration not stated) | 5.4 | 41.9 | 39.0 | -3.7 | 57.0* | 19.3
Cc1nn(Cc2ccccc2)c(C)c1NC(=O)c1ccc([N+](=O)[O-])cc1[N+](=O)[O-] | 19.4 | 4.3 | -1.7 | 6.5 | 56.0* | 6.2
Cc1sc(NC(=O)c2ccco2)c(C(c2ccccc2)N2CCC(C)CC2)c1C (configuration not stated) | -0.1 | 23.2 | 32.4 | 11.8 | 71.9* | 23.2
Cc1cc2oc(=O)cc(-c3ccccc3)c2c(C)c1-c1ccc(O)cc1 | nt | nt | 3.7 | nt | nt | nt
Cc1ccc(N/N=C/c2ccc3c(c2)OCCO3)cc1Cl | nt | 102.3* | 8.1 | 13.5 | 11.4 | -7.4
CCCCNc1c(-c2ccc(OC)c(SC3CCCCC3)c2)nc2ccc(Cl)cn12 | 33.9 | nt | 23.1 | 36.5 | nt | nt
Cc1cccc([N+](=O)[O-])c1NC(=O)COC(=O)c1nc2nccc(C)n2n1 | -3.0 | nt | -22.7 | -5.3 | nt | nt
CCOC(=O)c1c(C)[nH]c(C(=O)C(C)OC(=O)c2cccc(OCc3c(C)noc3C)c2)c1C (configuration not stated) | 31.7 | -2.5 | 41.1 | 7.0 | 45.5 | 50.1*
O=C1CC(N(CCc2ccccc2)C(=S)Nc2ccccc2)C(=O)N1c1ccccc1 (configuration not stated) | 3.8 | 2.9 | 30.0 | 78.6* | 36.1 | 20.8

Assay outcomes deposited in PubChem BioAssay by several laboratories.
